How the values were obtained:
[1] = system: U-937, HeLa, H460, 786-O, and MCF-7; test: 72-hour cytotoxicity across five human cell lines; assay type: cell-based; details: MTS and SRB cytotoxicity assays
In short: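 Cells were treated with test compound for 72 h. U-937 cells were read by MTS reduction. HeLa, H460, 786-O and MCF-7 cells were read by sulforhodamine B staining. IC50 values are given in nM as the mean with standard deviation, n ≥ 3.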

[2] = system: U-937 cells; test: Annexin V-FITC / propidium iodide apoptosis analysis; assay type: cell-based, human; details: 24 hours, U-937, 100-times the 72-hour IC50 values
[3] = system: HeLa (cervical carcinoma); test: 72-hour SRB cytotoxicity assay in HeLa cells; assay type: cell-based, human; details: read-out: IC50 (HeLa), 72-hour exposure
In short: (§1)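 Human cancer cells were exposed continuously to test compound for 72 h. Viability was read by MTS for U-937 cells and by sulforhodamine B staining for HeLa cells. IC50 values are given in nM as the mean of at least three determinations with standard deviation.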

[4] = system: U-937 (hystiocytic lymphoma); test: 72-hour MTS cytotoxicity assay in U-937 cells; assay type: cell-based, human; details: read-out: IC50 (U-937), 72-hour exposure
In short: as §1

[5] = system: U-937 and HeLa human cancer cell lines; test: Anticancer activity screen, cell line not given; assay type: cell-based
In short: as §1

## CN1C(=O)[C@@]23C[C@]4([C@]56C[C@@]78SS[C@@](CO)(C(=O)N7[C@H]5Nc5ccccc56)N(C)C8=O)c5ccccc5N[C@@H]4N2C(=O)[C@]1(CO)SS3 [Compound 4, (+)-chaetocin A]
[1]
  IC50 / potency range (in words): subnanomolar

## (+)-chaetocin C [Compound 5]
[2]
  induction of apoptotic cell death: induce caspase-dependent apoptotic cell death
[1]
  IC50 / potency range (in words): subnanomolar

## (+)-12,12'-dideoxyverticillin A [Compound 3]
[3]
  IC50: 7.2 nM
[4]
  IC50: 15.5 nM

## (+)-gliocladin B [Compound 7]
[5]; anticancer activity, cell line not specified
  IC50: > 10000 nM

## CN1C(=O)C(=O)N2C(=C[C@]3(c4c[nH]c5ccccc45)c4ccccc4N[C@H]23)C1=O [Compound 52, (+)-Gliocladin C]
[5]; 72-hour exposure, U-937 and HeLa
  anticancer activity (in words): complete loss of biological activity

From PMC3728915 (Chemical science (Royal Society of Chemistry : 2010), 2013)
